{"data": "Results from different studies", "target": "Inhibitor of nuclear factor kappa-B kinase subunit epsilon (IKBKE, Homo sapiens, UniProt Q14164)", "observed": "enzyme activity", "Residues used in one study (Q14164 1-716)": "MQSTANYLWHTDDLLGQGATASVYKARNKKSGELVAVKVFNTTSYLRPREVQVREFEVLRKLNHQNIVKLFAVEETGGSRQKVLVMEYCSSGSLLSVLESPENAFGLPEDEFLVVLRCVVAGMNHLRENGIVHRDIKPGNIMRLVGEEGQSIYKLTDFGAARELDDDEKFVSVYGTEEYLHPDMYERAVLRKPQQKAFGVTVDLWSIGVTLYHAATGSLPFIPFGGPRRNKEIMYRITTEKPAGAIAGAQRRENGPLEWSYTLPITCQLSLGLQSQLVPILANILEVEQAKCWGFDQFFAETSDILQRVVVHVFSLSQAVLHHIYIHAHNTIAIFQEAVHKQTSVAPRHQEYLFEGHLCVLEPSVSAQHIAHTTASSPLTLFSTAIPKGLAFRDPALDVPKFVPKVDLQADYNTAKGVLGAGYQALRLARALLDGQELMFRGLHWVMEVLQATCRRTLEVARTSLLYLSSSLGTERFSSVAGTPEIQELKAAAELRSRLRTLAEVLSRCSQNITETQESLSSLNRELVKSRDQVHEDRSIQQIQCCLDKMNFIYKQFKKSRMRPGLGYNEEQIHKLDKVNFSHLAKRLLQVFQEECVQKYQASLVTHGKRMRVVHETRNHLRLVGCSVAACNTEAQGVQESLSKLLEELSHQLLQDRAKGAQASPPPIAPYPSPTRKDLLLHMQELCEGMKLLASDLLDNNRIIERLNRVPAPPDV", "note": "Compare with care: the assays were run in different laboratories."}
{"Compound": "COc1cc(Cl)c(C(=O)N[C@@H](CN[C@H]2CC[C@@H](N)CC2)Cc2ccc(C#N)cc2)cc1-c1ccc(CN[C@H](C)c2ccc(C)cc2)o1", "assay": "inhibitor", "conditions": "1 µM", "remaining activity [%]": 89}
{"Compound": "Cc1ccc(C(=O)Nc2ccc(CN3CCN(C)CC3)c(C(F)(F)F)c2)cc1C#Cc1cnc2cccnn12", "assay": "inhibitor", "conditions": "23.5 nM", "remaining activity [%]": 99}
{"Compound": "Nc1ncnc2occ(-c3ccc(NC(=O)Nc4cc(C(F)(F)F)ccc4F)cc3)c12", "assay": "inhibitor", "conditions": "20 µM", "remaining activity [%]": 12}
{"Compound": "O=C(NCCCNc1nc(Nc2cccc(NC(=O)N3CCCC3)c2)ncc1I)c1cccs1", "assay": "inhibitor, radiometric", "conditions": "1 µM", "remaining activity [%]": 2}
{"Compound": "Oc1cccc(-c2nc(N3CCOCC3)c3oc4ncccc4c3n2)c1", "assay": "inhibitor", "conditions": "10 µM", "remaining activity [%]": 85}
{"Compound": "CCN(CC)CCNC(=O)c1c(C)[nH]c(/C=C2\\C(=O)Nc3ccc(Cl)cc32)c1C", "assay": "inhibitor", "conditions": "0.5 µM", "remaining activity [%]": 29.4}
{"Compound": "O=C(Nc1cnn(-c2csc(C(=O)NC3COC3)c2)c1)Nc1c(F)cccc1Cl", "assay": "inhibitor", "conditions": "5 µM", "remaining activity [%]": 96.8}
{"Compound": "Clc1ccc(Nc2nnc(Cc3ccncc3)c3ccccc23)cc1", "conditions": "0.5 µM", "remaining activity [%]": 95.7}
{"Compound": "CC(C)(C)c1nc(-c2cccc(NS(=O)(=O)c3c(F)cccc3F)c2F)c(-c2ccnc(N)n2)s1", "assay": "inhibitor, radiometric", "conditions": "1 µM", "remaining activity [%]": 97}
{"Compound": "NS(=O)(=O)c1ccc(CNc2nc(Nc3cccc(CN4CCOCC4)c3)ncc2Br)cc1", "assay": "inhibitor, radiometric", "conditions": "1 µM", "remaining activity [%]": 32}
{"Compound": "COc1cc(Nc2cnc(C#N)c(O[C@H](C)CN(C)C)n2)ncc1-c1cnn(C)c1", "assay": "inhibitor, radiometric", "conditions": "1 µM", "remaining activity [%]": 78}
{"Compound": "Brc1cnc(Nc2cccc(CN3CCOCC3)c2)nc1NCCc1c[nH]cn1", "assay": "inhibitor, radiometric", "conditions": "1 µM", "remaining activity [%]": 36}
{"Compound": "CC(C)(O)[C@H]1CC[C@H](Nc2ccc3ncc(-c4cccc(C(F)(F)F)c4)n3n2)CC1", "assay": "inhibitor", "conditions": "1 µM", "remaining activity [%]": 90.2}
{"Compound": "O=c1c2ccccc2[nH]c(=S)n1CCN1CCC(=C(c2ccc(F)cc2)c2ccc(F)cc2)CC1", "assay": "inhibitor", "conditions": "0.5 µM", "remaining activity [%]": 101}
{"Compound": "Cc1nn(CC(F)(F)F)cc1Nc1ncc(Br)c(NCCc2cnc[nH]2)n1", "assay": "inhibitor, radiometric", "conditions": "1 µM", "remaining activity [%]": 55}
